Results collected from several papers.
Each line is one published result; the experiments were not run side by side.
Target: Serine/threonine-protein kinase PLK1 (PLK1, Homo sapiens, UniProt P53350)

| SMILES | effect on | action | technique | concentration | measurement | value |
| --- | --- | --- | --- | --- | --- | --- |
| Cc1nn(C)cc1-c1nc2c(N3CCN(Cc4ccc(Cl)cc4)CC3)c(Cl)cnc2[nH]1 | binding |  | competition with immobilised ligand | 1 µM | remaining binding | 100% |
| Cn1cc(-c2cc(F)cc(N3CCn4c(cc5c4CCCC5)C3=O)c2CO)cc(Nc2ccc(N3CCN(C4COC4)CC3)cn2)c1=O | enzyme activity | inhibitor |  | 0.1 µM | inhibition | 11% |
| Cn1cncc1[C@@](O)(COc1ccc(C#N)cc1-c1ccc(OC(F)(F)F)cc1)c1ccc(C#N)cc1 | cell-free assay |  | competition with immobilised ligand | 1 µM | remaining binding | 83% |
| Cn1cc(-c2cccc(N3CCc4c(sc5c4CC(C)(C)C5)C3=O)c2CO)cc(Nc2ccncn2)c1=O | enzyme activity | inhibitor |  | 1 µM | inhibition | 4% |
| N#CC1(c2ccccn2)CCN(Cc2cc(C(=O)O)c(=O)n3ccccc23)CC1 | cell-free assay |  | competition with immobilised ligand | 1 µM | remaining binding | 70% |
| CC(C)(C)c1cc(C=C(C#N)C#N)cc(Br)c1O | enzyme activity | inhibitor |  | 0.5 µM | remaining activity | 92.3% |
| C#Cc1n[nH]c2c(-c3cn([C@@H](C)c4ccccc4)c(=O)[nH]c3=O)cc(F)cc12 | enzyme activity | inhibitor |  | 0.1 µM | inhibition | 2.9% |
| Nc1ncc(-c2nc(N3CCOCC3)nc(N3CCOCC3)n2)c(C(F)F)n1 | binding |  | competition with immobilised ligand | 10 µM | remaining binding | 66% |
| C#Cc1n[nH]c2c(-c3cn([C@@H](C)c4ccccn4)c(=O)[nH]c3=O)cc(F)cc12 | enzyme activity | inhibitor |  | 0.1 µM | inhibition | 2.9% |
| O=c1[nH]c2ccccc2n1C1CCN(Cc2ccc(-c3[nH]c4cc5ncnc5cc4nc3-c3ccccc3)cc2)CC1 | cell-free assay |  |  | 0.5 µM | remaining signal | 109% |
| COc1ncccc1-c1cnn2ccc(N3CCN(C(=O)OC(C)C)CC3)nc12 | binding |  | competition with immobilised ligand | 1 µM | remaining binding | 100% |
